Laboratory results reported in ChEMBL document CHEMBL4428078, “Discovery of S3-Truncated, C-6 Heteroaryl Substituted Aminothiazine β-Site APP Cleaving Enzyme-1 (BACE1) Inhibitors” (J Med Chem, 2016).
Blank lines part the entries; values can stand above or below the compound they belong to.

Experiments:
[1] = Plasma concentration in rat at 10 mg/kg, po measured after 5 hrs; assay type: ADME, organism-based
Outline: (§1)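 Female rats dosed orally in PEG-400:EtOH:Tween 80 (84:15:1) at 1, 3 or 10 mg/kg. Plasma and brain were collected 5 h post-dose, N=5 rats/dose. Total drug concentrations were determined and the brain/plasma ratio calculated. Values are means with SD.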

[2] = Ratio of drug level in brain to plasma of mouse at 30 mg/kg, po measured at 3 hrs post dose; assay type: ADME, organism-based; settings: read-out: BPR
Outline: (§2)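 Young mice given a single oral dose of 30 mg/kg. Total brain and plasma drug levels were measured 3 h post-dose and the brain/plasma ratio derived.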

[3] = Metabolic stability in rat liver microsomes assessed as compound remaining at 0.5 uM measured after 10 mins; assay type: ADME, Microsome; settings: read-out: Stability
Outline: (§3)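 Test compound at 0.5 µM incubated 10 min with mouse, rat or human liver microsomes. Read-out is percent of parent compound remaining.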

Beta-secretase 1 = Beta-secretase 1 (Homo sapiens, UniProt P56817); experiment: Inhibition of BACE1 in human H4 cells expressing swedish mutant APP751 assessed as reduction in amyloid beta level measured after 19 hrs; assay type: cell-based
Chain of Beta-secretase 1 (P56817 whole entry): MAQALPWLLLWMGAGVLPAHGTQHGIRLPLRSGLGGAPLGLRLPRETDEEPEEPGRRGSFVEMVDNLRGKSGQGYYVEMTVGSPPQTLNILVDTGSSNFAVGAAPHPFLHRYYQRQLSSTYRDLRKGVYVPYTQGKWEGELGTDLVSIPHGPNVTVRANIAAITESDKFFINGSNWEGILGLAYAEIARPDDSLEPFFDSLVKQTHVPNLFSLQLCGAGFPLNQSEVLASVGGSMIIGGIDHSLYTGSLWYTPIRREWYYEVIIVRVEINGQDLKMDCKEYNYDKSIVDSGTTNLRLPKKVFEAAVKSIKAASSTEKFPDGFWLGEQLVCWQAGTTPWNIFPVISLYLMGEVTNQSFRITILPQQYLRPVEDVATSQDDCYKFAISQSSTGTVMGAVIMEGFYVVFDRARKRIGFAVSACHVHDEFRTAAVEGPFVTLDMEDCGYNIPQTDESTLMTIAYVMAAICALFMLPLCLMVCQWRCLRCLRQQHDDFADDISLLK

[4] = Drug uptake in mouse brain at 30 mg/kg, po measured after 3 hrs; assay type: ADME, organism-based; settings: read-out: Drug uptake; outline: as §2
[5] = Plasma concentration in mouse at 30 mg/kg, po measured after 3 hrs; assay type: ADME, organism-based; outline: as §2
[6] = Metabolic stability in mouse liver microsomes assessed as compound remaining at 0.5 uM measured after 10 mins; assay type: ADME, Microsome; settings: read-out: Stability; outline: as §3
[7] = Metabolic stability in human liver microsomes assessed as compound remaining at 0.5 uM measured after 10 mins; assay type: ADME, Microsome; settings: read-out: Stability; outline: as §3
[8] = Fraction unbound in human plasma; assay type: ADME, cell-free
Outline: (§4)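 Unbound fraction of drug determined in human, rat and mouse plasma, reported as percent unbound.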

[9] = Fraction unbound in rat plasma; assay type: ADME, cell-free; outline: as §4
[10] = Fraction unbound in mouse plasma; assay type: ADME, cell-free; outline: as §4
[11] = Plasma concentration in rat at 1 mg/kg, po measured after 5 hrs; assay type: ADME, organism-based; outline: as §1
[12] = Plasma concentration in rat at 3 mg/kg, po measured after 5 hrs; assay type: ADME, organism-based; outline: as §1
[13] = Drug uptake in rat brain at 1 mg/kg, po measured after 5 hrs; assay type: ADME, organism-based; settings: read-out: Drug uptake; outline: as §1
[14] = Drug uptake in rat brain at 3 mg/kg, po measured after 5 hrs; assay type: ADME, organism-based; settings: read-out: Drug uptake; outline: as §1
[15] = Drug uptake in rat brain at 10 mg/kg, po measured after 5 hrs; assay type: ADME, organism-based; settings: read-out: Drug uptake; outline: as §1
[16] = Ratio of drug level in brain to plasma of rat at 1 mg/kg, po measured at 5 hrs post dose; assay type: ADME, organism-based; settings: read-out: BPR; outline: as §1
[17] = Ratio of drug level in brain to plasma of rat at 3 mg/kg, po measured at 5 hrs post dose; assay type: ADME, organism-based; settings: read-out: BPR; outline: as §1
[18] = Ratio of drug level in brain to plasma of rat at 10 mg/kg, po measured at 5 hrs post dose; assay type: ADME, organism-based; settings: read-out: BPR; outline: as §1
[19] = Clearance in rat plasma at 2 mg/kg, iv administered as bolus or 10 mg/kg, po; assay type: ADME, organism-based
Outline: (§5)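 Rats given a 2 mg/kg IV bolus or 10 mg/kg orally for IV/PO pharmacokinetics. Clearance and volume of distribution come from the IV arm. Clearance is also expressed against rat hepatic blood flow.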

[20] = Clearance in rat plasma at 2 mg/kg, iv administered as bolus or 10 mg/kg, po relative to hepatic blood flow; assay type: ADME, organism-based; settings: in vivo; outline: as §5
[21] = Volume of distribution in rat plasma at 2 mg/kg, iv administered as bolus or 10 mg/kg, po; assay type: ADME, organism-based; outline: as §5
[22] = Cmax in rat at 10 mg/kg, po measured after 5 hrs; assay type: ADME, organism-based; parameters: dose 10 mg/kg, route oral; settings: in vivo
Outline: (§6)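 Rat IV/PO pharmacokinetics with a 2 mg/kg IV bolus and a 10 mg/kg oral dose. […] Oral bioavailability is calculated from the IV and PO AUC values.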

[23] = Oral bioavailability in rat at 10 mg/kg measured after 5 hrs; assay type: ADME, organism-based; settings: in vivo; outline: as §6
Cytochrome P450 1A2 = target: T1, Cytochrome P450 1A2 (Homo sapiens, UniProt P05177); experiment: Inhibition of recombinant human CYP1A2 preincubated for 10 mins followed by addition of CEC as substrate measured after 45 mins; assay type: ADME
T1 sequence (P05177 whole entry): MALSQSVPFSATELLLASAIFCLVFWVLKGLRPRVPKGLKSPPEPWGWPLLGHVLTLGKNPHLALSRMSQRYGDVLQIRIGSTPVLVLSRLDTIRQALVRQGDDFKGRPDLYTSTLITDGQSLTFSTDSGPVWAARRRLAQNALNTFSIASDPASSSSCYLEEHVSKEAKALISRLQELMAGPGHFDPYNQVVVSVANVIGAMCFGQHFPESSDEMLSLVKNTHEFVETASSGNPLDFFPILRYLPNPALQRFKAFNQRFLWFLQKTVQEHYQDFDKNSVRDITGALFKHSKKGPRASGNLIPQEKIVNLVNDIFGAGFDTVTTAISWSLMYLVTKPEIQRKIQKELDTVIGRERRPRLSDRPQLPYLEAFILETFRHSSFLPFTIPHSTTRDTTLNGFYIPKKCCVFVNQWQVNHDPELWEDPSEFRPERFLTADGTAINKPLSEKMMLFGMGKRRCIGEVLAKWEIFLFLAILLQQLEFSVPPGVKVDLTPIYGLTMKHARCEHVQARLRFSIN
Outline: (§7)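 Inhibition of recombinant human CYP1A2, CYP2C9, CYP2C19, CYP2D6 and CYP3A4 enzymes, reported as IC50.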

Cytochrome P450 2C9 = Cytochrome P450 2C9 (Homo sapiens, UniProt P11712); experiment: Inhibition of recombinant human CYP2C9 preincubated for 10 mins followed by addition of MFC as substrate measured after 45 mins; assay type: ADME; outline: as §7
Chain of Cytochrome P450 2C9 (P11712 whole entry): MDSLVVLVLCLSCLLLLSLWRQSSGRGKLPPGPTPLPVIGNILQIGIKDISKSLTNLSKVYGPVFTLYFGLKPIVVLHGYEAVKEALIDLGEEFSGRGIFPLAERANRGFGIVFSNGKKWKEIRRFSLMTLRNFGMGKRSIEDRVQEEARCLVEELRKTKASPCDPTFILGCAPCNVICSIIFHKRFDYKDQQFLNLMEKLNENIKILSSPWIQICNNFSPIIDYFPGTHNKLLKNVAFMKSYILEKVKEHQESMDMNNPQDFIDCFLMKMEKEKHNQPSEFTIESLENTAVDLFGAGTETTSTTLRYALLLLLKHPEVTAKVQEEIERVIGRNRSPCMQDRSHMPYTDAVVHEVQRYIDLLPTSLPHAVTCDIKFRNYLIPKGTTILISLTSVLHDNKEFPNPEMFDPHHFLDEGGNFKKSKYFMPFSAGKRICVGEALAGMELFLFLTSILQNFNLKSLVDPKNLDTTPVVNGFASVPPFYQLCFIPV

Cytochrome P450 2C19 = Cytochrome P450 2C19 (Homo sapiens, UniProt P33261); experiment: Inhibition of recombinant human CYP2C19 preincubated for 10 mins followed by addition of CEC as substrate measured after 45 mins; assay type: ADME; outline: as §7
Chain of Cytochrome P450 2C19 (P33261 whole entry): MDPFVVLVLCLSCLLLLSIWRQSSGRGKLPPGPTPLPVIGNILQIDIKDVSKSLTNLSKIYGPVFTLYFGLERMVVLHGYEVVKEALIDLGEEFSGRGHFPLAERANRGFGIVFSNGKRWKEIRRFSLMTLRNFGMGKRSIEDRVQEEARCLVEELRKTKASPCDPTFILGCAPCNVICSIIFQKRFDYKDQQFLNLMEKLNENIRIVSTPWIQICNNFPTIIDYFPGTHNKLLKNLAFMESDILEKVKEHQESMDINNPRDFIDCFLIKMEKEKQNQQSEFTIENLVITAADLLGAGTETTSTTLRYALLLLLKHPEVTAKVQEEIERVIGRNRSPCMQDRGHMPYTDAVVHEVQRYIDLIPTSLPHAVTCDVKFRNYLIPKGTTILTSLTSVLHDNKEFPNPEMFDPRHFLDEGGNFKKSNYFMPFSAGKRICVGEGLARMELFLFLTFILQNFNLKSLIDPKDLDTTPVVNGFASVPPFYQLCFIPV

Cytochrome P450 2D6 = Cytochrome P450 2D6 (Homo sapiens, UniProt P10635); experiment: Inhibition of recombinant human CYP2D6 preincubated for 10 mins followed by addition of AMMC as substrate measured after 45 mins; assay type: ADME; outline: as §7
Chain of Cytochrome P450 2D6 (P10635 whole entry): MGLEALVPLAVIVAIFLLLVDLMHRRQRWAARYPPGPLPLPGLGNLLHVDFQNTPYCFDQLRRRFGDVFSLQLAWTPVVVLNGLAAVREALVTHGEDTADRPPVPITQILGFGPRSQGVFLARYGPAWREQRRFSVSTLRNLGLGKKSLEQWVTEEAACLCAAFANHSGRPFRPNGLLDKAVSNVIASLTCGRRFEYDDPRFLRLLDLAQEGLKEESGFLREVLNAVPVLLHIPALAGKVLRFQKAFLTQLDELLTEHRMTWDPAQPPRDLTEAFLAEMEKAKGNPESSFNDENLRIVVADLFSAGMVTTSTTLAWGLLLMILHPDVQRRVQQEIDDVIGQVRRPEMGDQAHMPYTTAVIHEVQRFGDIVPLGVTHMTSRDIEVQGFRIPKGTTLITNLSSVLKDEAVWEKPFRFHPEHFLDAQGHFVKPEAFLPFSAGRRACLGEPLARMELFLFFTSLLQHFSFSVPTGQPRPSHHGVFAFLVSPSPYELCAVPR

Cytochrome P450 3A4 = Cytochrome P450 3A4 (Homo sapiens, UniProt P08684); experiment: Inhibition of recombinant human CYP3A4 preincubated for 10 mins followed by addition of BFC as substrate measured after 45 mins; assay type: ADME; outline: as §7
Chain of Cytochrome P450 3A4 (P08684 whole entry): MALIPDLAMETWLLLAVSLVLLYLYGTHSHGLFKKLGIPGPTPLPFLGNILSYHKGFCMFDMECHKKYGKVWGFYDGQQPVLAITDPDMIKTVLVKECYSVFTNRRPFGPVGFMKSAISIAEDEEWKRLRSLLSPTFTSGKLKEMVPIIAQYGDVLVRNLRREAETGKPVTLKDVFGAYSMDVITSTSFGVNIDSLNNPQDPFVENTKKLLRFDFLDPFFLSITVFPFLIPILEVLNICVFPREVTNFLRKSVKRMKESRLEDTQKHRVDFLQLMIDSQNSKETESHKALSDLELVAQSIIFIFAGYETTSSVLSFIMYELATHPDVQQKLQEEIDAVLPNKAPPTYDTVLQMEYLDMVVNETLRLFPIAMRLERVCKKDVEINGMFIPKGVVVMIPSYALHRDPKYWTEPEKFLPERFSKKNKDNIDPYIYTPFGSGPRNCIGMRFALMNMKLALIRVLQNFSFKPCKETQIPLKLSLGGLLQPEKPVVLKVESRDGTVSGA

[24] = Fraction unbound in rat plasma at 1 to 10 mg/kg, po; assay type: ADME, organism-based; settings: in vivo
[25] = Ratio of fraction unbound in rat plasma to IC50 for BACE1 in human H4 cells expressing swedish mutant APP751; assay type: ADME, cell-based
Rattus norvegicus [26] = experiment: In vivo inhibition of BACE1 in po dosed rat assessed as reduction in brain amyloid beta42 level measured after 5 hrs by ELISA
Rattus norvegicus [27] = experiment: In vivo inhibition of BACE1 in po dosed rat assessed as reduction in brain amyloid beta40 level measured after 5 hrs by ELISA relative to control
Rattus norvegicus [28] = experiment: In vivo inhibition of BACE1 in po dosed rat assessed as reduction in brain amyloid beta42 level measured after 5 hrs by ELISA relative to control
Rattus norvegicus [29] = experiment: In vivo inhibition of BACE1 in po dosed rat assessed as reduction in total amyloid beta level in brain measured after 5 hrs by ELISA relative to control
Mus musculus = experiment: In vivo inhibition of BACE1 in mouse assessed as reduction in brain amyloid beta level at 30 mg/kg, po measured after 3 hrs by ELISA relative to control; assay type: functional
Outline: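 Young mice dosed orally at 30 mg/kg. Brain Aβ was measured 3 h post-dose and expressed as percent reduction.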

SMILES: Cc1noc(-c2ccc(F)cc2)c1[C@@H]1C[C@@](C)(c2ccc(F)cc2F)N=C(N)S1
remaining at 10 min, 0.5 µM [3]: 88%
IC50 (Beta-secretase 1): 410 nM
remaining at 10 min, 0.5 µM [6]: 53%
remaining at 10 min, 0.5 µM [7]: 45%

SMILES: Cc1noc(C)c1[C@@H]1C[C@@](C)(c2ccccc2)N=C(N)S1
remaining at 10 min, 0.5 µM [3]: 81%
IC50 (Beta-secretase 1): 480 nM
remaining at 10 min, 0.5 µM [6]: 78%
remaining at 10 min, 0.5 µM [7]: 86%

SMILES: Cc1noc(C)c1[C@@H]1C[C@@](C)(c2cc(-c3cncnc3)c(F)cc2F)N=C(N)S1
Kp at 3 h [2]: 0.08
concentration at 3 h [4]: 0.58 µM
concentration at 3 h [5]: 7.4 µM

SMILES: CCc1noc(CC)c1[C@@H]1C[C@@](C)(c2ccc(F)cc2F)N=C(N)S1
remaining at 10 min, 0.5 µM [3]: 67%
IC50 (Beta-secretase 1): 420 nM
remaining at 10 min, 0.5 µM [6]: 59%
remaining at 10 min, 0.5 µM [7]: 35%

More lines, in order of falling IC50 (Beta-secretase 1), values ahead:

Kp at 3 h [2]: 1.3
remaining at 10 min, 0.5 µM [3]: 78%
IC50 (Beta-secretase 1): 350 nM
concentration at 3 h [4]: 4.3 µM
concentration at 3 h [5]: 4.3 µM
remaining at 10 min, 0.5 µM [6]: 72%
remaining at 10 min, 0.5 µM [7]: 70%
SMILES: Cn1nccc1[C@@H]1C[C@@](C)(c2ccc(F)cc2F)N=C(N)S1
inhibition in vivo at 30 mg/kg (Mus musculus): 62%

concentration at 5 h [1]: 6.6 µM
Kp at 3 h [2]: 1.8
remaining at 10 min, 0.5 µM [3]: 95%
IC50 (Beta-secretase 1): 310 nM
concentration at 3 h [4]: 6.7 µM
concentration at 3 h [5]: 6.7 µM
remaining at 10 min, 0.5 µM [6]: 68%
remaining at 10 min, 0.5 µM [7]: 90%
fraction unbound [8]: 0.37
fraction unbound [9]: 0.48
fraction unbound [10]: 0.42
concentration at 5 h [11]: 0.82 µM
concentration at 5 h [12]: 1.8 µM
concentration at 5 h [13]: 2.3 µM
concentration at 5 h [14]: 2.8 µM
concentration at 5 h [15]: 12 µM
Kp at 5 h [16]: 2.8
Kp at 5 h [17]: 1.8
Kp at 5 h [18]: 1.8
clearance [19]: 12 mL/min/kg
CL [20]: 20%
Vd [21]: 8.2 L/kg
Cmax [22]: 3.7 µM
bioavailability [23]: > 100%
IC50 (Cytochrome P450 1A2): > 20000 nM
IC50 (Cytochrome P450 2C9): > 20000 nM
IC50 (Cytochrome P450 2C19): 9000 nM
IC50 (Cytochrome P450 2D6): > 20000 nM
IC50 (Cytochrome P450 3A4): > 20000 nM
Cp(f) [24]: 1.8 µM
Ratio [25]: 6
EC50 (Rattus norvegicus [26]): 3800 nM
SMILES: C[C@@]1(c2ccc(F)cc2F)C[C@@H](c2cncnc2)SC(N)=N1
inhibition (Rattus norvegicus [27]): Dose-dependent effect
inhibition (Rattus norvegicus [28]): Dose-dependent effect
inhibition (Rattus norvegicus [29]): Dose-dependent effect

remaining at 10 min, 0.5 µM [3]: 59%
IC50 (Beta-secretase 1): 250 nM
remaining at 10 min, 0.5 µM [6]: 41%
remaining at 10 min, 0.5 µM [7]: 21%
SMILES: CCc1noc(C)c1[C@@H]1C[C@@](C)(c2ccc(F)cc2F)N=C(N)S1

remaining at 10 min, 0.5 µM [3]: 5%
IC50 (Beta-secretase 1): 180 nM
remaining at 10 min, 0.5 µM [6]: 6%
remaining at 10 min, 0.5 µM [7]: 17%
SMILES: Cc1onc(-c2cccnc2)c1[C@@H]1C[C@@](C)(c2ccc(F)cc2F)N=C(N)S1
